Publication PMC8039535 (Molecular Therapy. Nucleic Acids, 2021)

Tests used:
[1] = Steroid pharmacokinetics after i.v. or s.c. administration; assay type: in vivo, CD1 mice; conditions: CD1, mouse, plasma, iv
Method in brief: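 CD1 mice (n = 4) received steroid i.v. or s.c. intrascapularly. Parent steroid was given in 0.6% ethanol in PBS; ester prodrugs were given within hFGF21 mRNA MC3 LNPs. Serial saphenous blood was drawn, with a terminal sample at 24 h. Parent steroid in plasma was quantified by UPLC–triple quadrupole MS.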

hFGF21 protein = assay type: in vivo; conditions: prodrug incorporated into the MC3 LNP, s.c., 0.3 mg/kg mRNA, CD1 mice
Method in brief: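 CD1 mice (n = 5) under light isoflurane received hFGF21 mRNA in MC3 LNPs (0.3 mg/kg mRNA) s.c. intrascapularly at 5 mL/kg. LNPs were with or without steroid ester prodrug at a prodrug steroid/mRNA weight ratio of 1:1. Saphenous blood was taken at 2, 5, 8 and 24 h. Plasma (3,000 × g, 10 min, 4°C) hFGF21 was measured by multiplex Luminex. AUC2–24 h was reported as a geometric mean.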

clearance [1] [mL/min/kg] | half-life ([1]; Half-life in plasma, i.v. administration, CD1 mice) [min] | Compound | Fold increase of hFGF21 AUC2–24 h versus MC3 LNP without steroid (hFGF21 protein) [fold]
121 | ~40 | CCCC1O[C@@H]2C[C@H]3[C@@H]4CCC5=CC(=O)C=C[C@]5(C)[C@H]4[C@@H](O)C[C@]3(C)[C@]2(C(=O)CO)O1 (stereo partly drawn) [Budesonide parent, budesonide] | 
 |  | CCCCCCCCCCCCCC(=O)OCC(=O)[C@@]12O[C@H](CCC)O[C@@H]1C[C@H]1[C@@H]3C[C@H](F)C4=CC(=O)CC[C@]4(C)[C@@]3(F)[C@@H](O)C[C@@]12C [Rofleponide-C14] | 3.8
